Data from ChEMBL document CHEMBL6134793, “Synthesis and structure-activity study of the antimicrobial lipopeptide brevibacillin” (RSC Med Chem, 2024).
In brackets after ≈: the same amount, converted by molar mass. Activity calls are given as the source filed them. The rule behind the calls is not given here.

How the values were obtained:
[1] = test system: Campylobacter coli; assay: Antimicrobial activity against Campylobacter coli ATCC 33559 assessed as growth inhibition by microdilution assay; assay type: functional
Summary of the method: (§1)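 Twofold serial microdilution of peptide (stocks 2 mg mL−1, diluted to 512 μg mL−1 in water with 10% DMSO) in strain medium, about 1 × 10^4 cfu per well. Media: TSB 20 h 37 °C (S. aureus, L. monocytogenes, B. subtilis, E. faecalis); LB 20 h 37 °C (P. aeruginosa, S. enterica, E. coli); Brucella 48 h 37 °C (C. coli). A595 read; MIC = lowest concentration with no visible growth; triplicate.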

[2] = test system: Bacillus subtilis; assay: Antimicrobial activity against Bacillus subtilis ATCC 23957 assessed as growth inhibition by microdilution assay; assay type: functional; summary of the method: as §1
[3] = test system: Clostridium perfringens; assay: Antimicrobial activity against Clostridium perfringens ATCC 3628 assessed as growth inhibition by microdilution assay; assay type: functional
Summary of the method: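 Broth microdilution: twofold serial peptide dilutions in reinforced clostridial medium (RCM), seeded with about 1 × 10^4 cfu per well, incubated 20 h at 37 °C. Working solution 512 μg mL−1 made from a 2 mg mL−1 stock in water with 10% DMSO. Growth read as absorbance at 595 nm. MIC taken as the lowest concentration giving complete inhibition of visible growth; run in triplicate.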

[4] = test system: Escherichia coli; assay: Antimicrobial activity against Escherichia coli ATCC 25922 assessed as growth inhibition by microdilution assay; assay type: functional; summary of the method: as §1
[5] = Hemolytic activity in human erythrocytes at 128 ug/ml measured after 1 hr by absorbance based assay relative to control; assay type: toxicity, cell-based, Erythrocyte; conditions: at 128 µg/mL, read-out: Activity
Summary of the method: (§2)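 Washed human donor erythrocytes at 1% hematocrit in PBS pH 7.4 exposed to twofold peptide dilutions (final 2–256 μg mL−1, up to 1% DMSO) for 1 h at 37 °C. After centrifugation, supernatant A405 read. % hemolysis relative to PBS (0%) and 1% Triton X-100 (100%). Triplicate; mean ± SEM.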

[6] = test system: Pseudomonas aeruginosa; assay: Antimicrobial activity against Pseudomonas aeruginosa ATCC […] assessed as growth inhibition at 128 ug/ml by radial diffusion assay; assay type: functional, organism-based; conditions: dose 128.0 µg/ml
Summary of the method: (§3)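 Agar well diffusion. Overnight cultures inoculated at 1% into 0.75% soft agar (TSB for S. aureus, LB for P. aeruginosa). Each well received 80 μL of peptide at 128 μg mL−1 in water with 10% DMSO; 10% DMSO served as negative control. Inhibition zone diameter scored after strain-specific incubation.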

[7] = Cytotoxicity against human Caco-2 cells assessed as inhibition of cell viability incubated for 48 hrs by Cell Titer GLO assay; assay type: toxicity, cell-based
Summary of the method: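 Caco-2 cells in DMEM with 10% FCS, seeded 25 000 per well, adhered overnight, then given peptide at 2–256 μg mL−1 in complete medium for 48 h at 37 °C, 5% CO2. Controls: cisplatin 125 μM; 0.1% DMSO medium. Viability by ATP luminescence (CellTiter-Glo) versus untreated cells; IC50 from dose–response; mean ± SEM of at least three independent experiments.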

[8] = Hemolytic activity in human erythrocytes at 256 ug/ml measured after 1 hr by absorbance based assay relative to control; assay type: toxicity, cell-based, Erythrocyte; conditions: at 256 µg/mL, read-out: Activity; summary of the method: as §2
[9] = test system: Staphylococcus aureus; assay: Antimicrobial activity against Staphylococcus aureus ATCC 6538 assessed as growth inhibition by microdilution assay; assay type: functional; summary of the method: as §1
[10] = Antimicrobial activity against Salmonella enterica serovar Newport ATCC 6962 assessed as growth inhibition by microdilution assay; assay type: functional, Salmonella enterica subsp. enterica serovar Newport; summary of the method: as §1
[11] = test system: Listeria monocytogenes; assay: Antimicrobial activity against Listeria monocytogenes ATCC 19111 assessed as growth inhibition by microdilution assay; assay type: functional; summary of the method: as §1
[12] = test system: Enterococcus faecalis; assay: Antimicrobial activity against Enterococcus faecalis ATCC 29212 assessed as growth inhibition by microdilution assay; assay type: functional; summary of the method: as §1
[13] = test system: Staphylococcus aureus; assay: Bactericidal activity against Staphylococcus aureus ATCC 6538 measured after 48 hrs by microdilution assay; assay type: functional, organism-based
Summary of the method: (§4)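 MIC wells showing complete inhibition were sampled, 10 μL spread on agar and incubated 48 h under strain conditions; MBC = lowest concentration giving no growth on agar. MIC by broth microdilution (TSB 20 h 37 °C for S. aureus; Brucella 48 h 37 °C for C. coli). Triplicate.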

[14] = test system: Pseudomonas aeruginosa; assay: Antimicrobial activity against Pseudomonas aeruginosa ATCC […] assessed as growth inhibition by microdilution assay; assay type: functional; summary of the method: as §1
[15] = test system: Campylobacter coli; assay: Bacteriostatic activity against Campylobacter coli ATCC 33559 measured after 48 hrs by microdilution assay; assay type: functional, organism-based; summary of the method: as §4
[16] = test system: Staphylococcus aureus; assay: Antimicrobial activity against Staphylococcus aureus ATCC 6538 assessed as growth inhibition at 128 ug/ml by radial diffusion assay; assay type: functional, organism-based; conditions: dose 128.0 µg/ml; summary of the method: as §3
[17] = Hemolytic activity in human erythrocytes assessed as fold decrease at 256 ug/ml measured after 1 hr by absorbance based assay relative to brevibacillin; assay type: toxicity, cell-based; conditions: erythrocyte, dose 256 µg/ml; summary of the method: as §2
[18] = test system: Staphylococcus aureus; assay: Antimicrobial activity against Staphylococcus aureus ATCC 6538 assessed as diameter of growth inhibition at 128 ug/ml by radial diffusion assay; assay type: functional; conditions: dose 128 µg/ml; summary of the method: as §3
[19] = test system: Pseudomonas aeruginosa; assay: Antimicrobial activity against Pseudomonas aeruginosa ATCC […] assessed as diameter of growth inhibition at 128 ug/ml by radial diffusion assay; assay type: functional; conditions: dose 128 µg/ml; summary of the method: as §3
[20] = test system: Staphylococcus aureus; assay: Bacteriostatic activity against Staphylococcus aureus ATCC 6538 assessed as MBC/MIC ratio by microdilution assay; assay type: functional; summary of the method: as §4
[21] = test system: Campylobacter coli; assay: Bacteriostatic activity against Campylobacter coli ATCC 33559 assessed as MBC/MIC ratio by microdilution assay; assay type: functional; summary of the method: as §4

SMILES | MIC [1] | MIC [2] | MIC [3] | MIC [4] | hemolysis at 1 h, 128 ug/ml [5] | growth inhibition (qualitative call) [6] | IC50 at 48 h [7] | hemolysis at 1 h, 256 ug/ml [8] | MIC [9] | MIC [10] | MIC [11] | MIC [12] | MIC [14] | growth inhibition (qualitative call) [16] | also measured
C/C=C(/NC(=O)[C@@H](O)[C@@H](C)CC)C(=O)N[C@@H](CC(C)C)C(=O)N[C@H](CCCN)C(=O)N[C@H](C(=O)N[C@H](C(=O)N[C@H](C(=O)N[C@H](CCCCN)C(=O)N[C@H](C(=O)N[C@H](C(=O)N[C@@H](CCCCN)C(=O)N[C@H](Cc1ccc(O)cc1)C(=O)N[C@@H](CC(C)C)C(=O)N[C@H](CO)C(C)C)C(C)C)C(C)C)C(C)C)[C@@H](C)CC)[C@@H](C)CC | 8 µg/mL | 1 µg/mL | 4 µg/mL | 32 µg/mL | 9.6% | Active | 10.9 µg/mL (≈ 6.88 µM) | 25.2% | 2 µg/mL | 64 µg/mL | 2 µg/mL | 4 µg/mL | 1 µg/mL | Active | Activity [13]: Active; Activity [15]: Active
C/C=C(/NC(=O)[C@@H](O)[C@@H](C)CC)C(=O)N[C@@H](CC(C)C)C(=O)N[C@H](CCCN)C(=O)N[C@H](C(=O)N[C@H](C(=O)N[C@H](C(=O)N[C@H](CCCCN)C(=O)N[C@H](C(=O)N[C@H](C(=O)N[C@@H](CCCCN)C(=O)N[C@H](Cc1ccc(O)cc1)C(=O)N[C@@H](CC(C)C)C(=O)N[C@H](CO)C(C)C)C(C)C)C(C)C)C(C)C)C(C)C)C(C)C | 32 µg/mL | 8 µg/mL | 16 µg/mL | 64 µg/mL | 0.65% |  | 87.5 µg/mL (≈ 56.2 µM) |  | 4 µg/mL | > 128 µg/mL | 4 µg/mL | 32 µg/mL | 4 µg/mL |  | fold change (FC) [17]: 25; Activity [18]: 11 mm; Activity [19]: 12 mm; Ratio [20]: 8
CC[C@H](NC(=O)[C@@H](NC(C)=O)[C@@H](C)CC)C(=O)N[C@@H](CC(C)C)C(=O)N[C@H](CCCN)C(=O)N[C@H](C(=O)N[C@H](C(=O)N[C@H](C(=O)N[C@H](CCCCN)C(=O)N[C@H](C(=O)N[C@H](C(=O)N[C@@H](CCCCN)C(=O)N[C@H](Cc1ccc(O)cc1)C(=O)N[C@@H](CC(C)C)C(=O)N[C@H](C(N)=O)C(C)C)C(C)C)C(C)C)C(C)C)[C@@H](C)CC)[C@@H](C)CC | > 128 µg/mL | > 128 µg/mL | > 128 µg/mL | > 128 µg/mL | 23.3% | inactive | 14.9 µg/mL (≈ 9.08 µM) | 38.2% | > 128 µg/mL | > 128 µg/mL | > 128 µg/mL | > 128 µg/mL | > 128 µg/mL | inactive | 
C/C=C(/NC(=O)[C@@H](O)[C@@H](C)CC)C(=O)N[C@@H](CC(C)C)C(=O)N[C@H](CCCN)C(=O)N[C@H](C(=O)N[C@H](C(=O)N[C@H](C(=O)N[C@H](CCCCN)C(=O)N[C@H](C(=O)N[C@H](C(=O)N[C@@H](CCCCN)C(=O)N[C@H](Cc1ccc(O)cc1)C(=O)N[C@@H](CC(C)C)C(=O)N[C@H](C(N)=O)C(C)C)C(C)C)C(C)C)C(C)C)[C@@H](C)CC)[C@@H](C)CC | > 128 µg/mL | 4 µg/mL | 16 µg/mL | > 128 µg/mL | 11.8% | Not active; Exhibited Small Decrease In Activity | 16.6 µg/mL (≈ 10.4 µM) | 30.1% | 8 µg/mL | > 128 µg/mL | 2 µg/mL | 16 µg/mL | 4 µg/mL | Not active; Exhibited Small Decrease In Activity | 
CC[C@@H](NC(=O)[C@@H](O)[C@@H](C)CC)C(=O)N[C@@H](CC(C)C)C(=O)N[C@H](CCCN)C(=O)N[C@H](C(=O)N[C@H](C(=O)N[C@H](C(=O)N[C@H](CCCCN)C(=O)N[C@H](C(=O)N[C@H](C(=O)N[C@@H](CCCCN)C(=O)N[C@H](Cc1ccc(O)cc1)C(=O)N[C@@H](CC(C)C)C(=O)N[C@H](CO)C(C)C)C(C)C)C(C)C)C(C)C)C(C)C)C(C)C | 16 µg/mL | 4 µg/mL | 8 µg/mL | 64 µg/mL | 1.2% | Not active; Exhibited Small Decrease In Activity | 32.4 µg/mL (≈ 20.8 µM) | 4.2% | 2 µg/mL | > 128 µg/mL | 4 µg/mL | > 128 µg/mL | 2 µg/mL | Not active; Exhibited Small Decrease In Activity | 
CC[C@H](NC(=O)[C@@H](O)[C@@H](C)CC)C(=O)N[C@@H](CC(C)C)C(=O)N[C@H](CCCN)C(=O)N[C@H](C(=O)N[C@H](C(=O)N[C@H](C(=O)N[C@H](CCCCN)C(=O)N[C@H](C(=O)N[C@H](C(=O)N[C@@H](CCCCN)C(=O)N[C@H](Cc1ccc(O)cc1)C(=O)N[C@@H](CC(C)C)C(=O)N[C@H](CO)C(C)C)C(C)C)C(C)C)C(C)C)[C@@H](C)CC)[C@@H](C)CC | 4 µg/mL | 1 µg/mL | 2 µg/mL | > 128 µg/mL | 15.5% | Not active; Exhibited Small Decrease In Activity | 10 µg/mL (≈ 6.3 µM) | 58.7% | 1 µg/mL | > 128 µg/mL | 0.5 µg/mL | 2 µg/mL | 1 µg/mL | Not active; Exhibited Small Decrease In Activity | Ratio [21]: 8
